Results published in publication PMC4592802 (Journal of immunology (Baltimore, Md. : 1950), 2015).

Columns and labels:
[1] = tested on: CD4 on 3.L2 T cells; assay: Adhesion frequency assay for direct CD4 binding; set-up: species or system mouse; settings: MCC:I-E^k at >4,000 molecules/μm^2; contact 5s; n≥3 cell pairs, 50 contacts each
How it was run: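 3.L2 T cells, negatively selected from 6–8-week mouse spleens, were brought by micropipette into repeated 5-s contacts with human RBCs. The RBCs were biotinylated, streptavidin-linked and coated with noncognate MCC:I-E^k at >4,000 molecules/μm². Site densities came from PE-antibody flow cytometry against standard beads. Adhesion was scored from RBC membrane deflection on retraction, with frequency taken from 50 contacts per cell pair.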

[2] = tested on: 3.L2 TCR; settings: 3D SPR; ref [6]; cited from earlier work
[3] = tested on: 3.L2 TCR on CD8^+ 3.L2 T cells; assay: BFP force-clamp bond lifetime assay, CD8+ 3.L2 T cells; assay type: binding, mouse; settings: for Bond lifetime versus force / Bond type under force: force-clamp, 5-40 pN, CD8+ 3.L2 T cells; for Bond type under force: >300 lifetime events per ligand; for Force at maximum ratio of bond lifetime of Hb to that of the peptide: ratio bond lifetime Hb/peptide vs force (Fig. 6B)
How it was run: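 Biomembrane force probe force-clamp used beads carrying streptavidin-maleimide and subsaturating biotinylated pMHC-II. Each bond was loaded to a preset force and held constant until it dissociated. pMHC density was adjusted to keep adhesion frequency <20%, for […] single bonds. >300 lifetimes per ligand were taken over 5-40pN, in 5-7 bins. The Hb/peptide lifetime ratio was calculated from the force versus lifetime data.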

[4] = tested on: 3.L2 TCR T-cell response; settings: relative activity of well-characterized ligands; ref [6], [36]; cited from earlier work
[5] = tested on: 3.L2 TCR on CD4^+ 3.L2 T cells; assay: Micropipette adhesion frequency assay, CD4+ 3.L2 T cells; assay type: binding, mouse; settings: T cells treated with anti-CD4 GK1.5, 20 μg/ml
How it was run: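 T cells were incubated 30min at 4°C with 20μg/ml anti-CD4 GK1.5, then tested with the same antibody present. Micropipette contacts were made with pMHC-coated RBCs, and adhesion frequency counted from 50 contacts per cell pair over a range of contact times. A least-squares fit to the probabilistic kinetic equation, using measured TCR and pMHC densities, gave AcKa and koff. On-rate = AcKa × koff.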

[6] = tested on: 3.L2 TCR on T cells; assay: Thermal fluctuation assay; assay type: binding, mouse; settings: T cells treated with anti-CD4 GK1.5; zero force
How it was run: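 Cells were pretreated 30min at 4°C with 20μg/ml anti-CD4 GK1.5, and the antibody was kept in the chamber during measurement. A biomembrane force probe bead bearing subsaturating biotinylated pMHC-II contacted the T cell. Bond lifetime ran from reduction to resumption of bead thermal fluctuations. koff was taken from the negative slope of ln(events with lifetime > t_b) versus t_b.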

[7] = molecular target: CD4 (mouse (endogenous in 3.L2 transgenic mouse T cells)) (UniProt P06332); assay: micropipette adhesion frequency assay
Chain of UniProt P06332 (P06332 27-457): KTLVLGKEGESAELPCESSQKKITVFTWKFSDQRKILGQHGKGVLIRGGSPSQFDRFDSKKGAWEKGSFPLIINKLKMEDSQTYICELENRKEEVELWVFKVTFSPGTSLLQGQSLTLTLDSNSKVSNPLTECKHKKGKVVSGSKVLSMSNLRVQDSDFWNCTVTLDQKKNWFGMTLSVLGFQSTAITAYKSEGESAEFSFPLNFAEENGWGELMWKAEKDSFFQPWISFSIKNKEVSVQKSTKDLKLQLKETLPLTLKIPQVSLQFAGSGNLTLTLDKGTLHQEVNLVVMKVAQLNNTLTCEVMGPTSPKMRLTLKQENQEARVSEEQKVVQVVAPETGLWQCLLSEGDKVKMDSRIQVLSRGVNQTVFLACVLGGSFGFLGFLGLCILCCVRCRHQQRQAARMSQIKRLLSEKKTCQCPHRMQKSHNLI

In the case of ANERADLIAYLKQATK [MCC], the “Adhesion frequency Pa, noncognate pMHC-II, very high site density” value [1] is reported as less than 5%.
In the case of GKKVITAFAEGLK [A72], the “Detectability by SPR (earlier work)” value [2] is given as “not previously detectable using SPR”, the “Bond lifetime versus force” value [3] is given as “decreases monotonically with increasing force” and the “Bond type under force” value [3] is given as “slip-only bonds”. For the same substance, the “Force at maximum ratio of bond lifetime of Hb to that of the peptide” value [3] was 10-15 pN and the “Classification of Ligand” value [4] was “Weak antagonist”.
In the case of GKKVITAFIEGLK [I72], the “Bond lifetime versus force” value [3] is reported as “decreases monotonically with increasing force”, the “Bond type under force” value [3] is reported as “slip-only bonds” and the “Force at maximum ratio of bond lifetime of Hb to that of the peptide” value [3] is reported as 10-15 pN. For the same substance, the “Classification of Ligand” value [4] was “Antagonist”.
For GKKVITAFNEGLK [Hb], the “Bond type under force” value [3] was “catch-slip bonds”, the “Effective 2D on-rate, Ackon, with CD4 blocking” value ([5]; calculated as AcKa × koff) was 3.16 ± 0.42 × 10^−4 μm^4s^−1 and the “2D off-rate, koff (adhesion frequency assay)**, with CD4 blocking” value ([5]; zero force) was 1.89 ± 0.31 s⁻¹. For the same substance, the “2D off-rate, koff (thermal fluctuation assay)*, with CD4 blocking” value [6] was 1.41 ± 0.17 s⁻¹ and the “Classification of Ligand” value [4] was “Agonist”.
In the case of GKKVITAFTEGLK [T72], the “Bond type under force” value [3] is given as “catch-slip bonds” and the “Classification of Ligand” value [4] is given as “Weak agonist”.
Work on “moth cytochrome c (MCC) peptide 88-103 bound to I-E^k (peptide-MHC)” yielded an adhesion frequency [7] of less than 5%.
